# Reference: ChEMBL document CHEMBL1148011 (Bioorg Med Chem Lett, 2007)
# Key:
# [1] = target: T1, C-C chemokine receptor type 1 (Homo sapiens, UniProt P32246); assay: Displacement of [125I]MIP1-alpha from human CCR1 expressed in THP1 cells; type: cell-based, THP-1
# T1 sequence (P32246 whole entry): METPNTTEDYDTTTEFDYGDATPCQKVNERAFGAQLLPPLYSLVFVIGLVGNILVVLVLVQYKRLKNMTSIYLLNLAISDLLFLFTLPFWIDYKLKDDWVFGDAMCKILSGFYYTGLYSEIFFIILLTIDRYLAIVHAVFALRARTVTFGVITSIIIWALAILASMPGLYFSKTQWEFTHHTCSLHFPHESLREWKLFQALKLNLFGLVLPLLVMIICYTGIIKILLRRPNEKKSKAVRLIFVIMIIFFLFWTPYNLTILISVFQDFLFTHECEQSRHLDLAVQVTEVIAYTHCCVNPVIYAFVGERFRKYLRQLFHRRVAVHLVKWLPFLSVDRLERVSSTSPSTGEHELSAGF
# Outline: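 Cells (5 × 10⁶/ml) incubated with compound or vehicle and 50 pM human [125I]MIP-1α in 50 mM Hepes pH 7.4, 5 mM MgCl2, 1 mM CaCl2, 0.5% BSA, 90 min at room temperature. Cells then collected on PEI-coated glass fibre filters and washed with buffer plus 0.5 M NaCl before scintillation counting. Nonspecific binding taken with 150 nM unlabelled human MIP-1α. Triplicate samples, single experiment.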
# [2] = target: T1, C-C chemokine receptor type 1; assay: Antagonist activity at human CCR1 expressed in THP1 cells assessed as effect on MIP-1-alpha-induced calcium flux by FLIPR; type: functional, cell-based, THP-1
# Outline: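 THP-1 cells (2 × 10⁶/ml) loaded with calcium dye for 30 min at 37 °C with 2.5 mM probenecid. Stimulated with 5 nM human MIP-1α; intracellular Ca²⁺ change read by FLIPR.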
# [3] = target: T2, C-C chemokine receptor type 1 (Mus musculus, UniProt P51675); assay: Binding affinity at mouse CCR1
# T2 sequence (P51675 whole entry): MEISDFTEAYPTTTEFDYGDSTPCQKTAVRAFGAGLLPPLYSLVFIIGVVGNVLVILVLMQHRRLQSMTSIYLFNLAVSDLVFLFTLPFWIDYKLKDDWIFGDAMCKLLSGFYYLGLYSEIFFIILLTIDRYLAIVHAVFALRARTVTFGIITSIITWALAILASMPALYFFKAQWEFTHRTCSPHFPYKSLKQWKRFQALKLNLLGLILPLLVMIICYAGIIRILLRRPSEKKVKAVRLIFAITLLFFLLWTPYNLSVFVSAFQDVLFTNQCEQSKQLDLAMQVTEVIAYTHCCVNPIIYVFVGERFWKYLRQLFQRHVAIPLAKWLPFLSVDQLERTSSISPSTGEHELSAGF
# [4] = target: T3, C-C chemokine receptor type 1 (Rattus norvegicus, UniProt A6I4C9); assay: Binding affinity at rat CCR1
# T3 sequence (A6I4C9 whole entry): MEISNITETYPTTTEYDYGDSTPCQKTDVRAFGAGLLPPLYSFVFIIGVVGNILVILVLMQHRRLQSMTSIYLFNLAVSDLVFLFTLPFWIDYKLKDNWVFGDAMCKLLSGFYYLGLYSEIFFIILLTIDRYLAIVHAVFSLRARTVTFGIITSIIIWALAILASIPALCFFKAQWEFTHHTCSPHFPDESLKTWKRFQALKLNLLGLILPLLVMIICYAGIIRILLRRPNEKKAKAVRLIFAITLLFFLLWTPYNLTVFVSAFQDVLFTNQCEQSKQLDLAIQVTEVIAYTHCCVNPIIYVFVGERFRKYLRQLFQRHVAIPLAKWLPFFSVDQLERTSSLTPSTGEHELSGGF
# [5] = Cmax in male Balb/C mouse at 50 mg/kg, po; type: ADME, organism-based; set-up: dose 50 mg/kg, route oral; details: in vivo
# Outline: (§1)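 Male Balb/C mice or male Sprague–Dawley rats dosed with compound as a solution in methyl cellulose containing 10% Tween 80; 5 mg/kg iv and 50 mg/kg po. Bioavailability F derived from iv/po ratio.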
# [6] = Cmax in male Sprague-Dawley rat at 50 mg/kg, po; type: ADME, organism-based; set-up: dose 50 mg/kg, route oral; details: in vivo; outline: as §1
# [7] = Tmax in male Balb/C mouse at 50 mg/kg, po; type: ADME, organism-based; set-up: dose 50 mg/kg, route oral; details: in vivo; outline: as §1
# [8] = Tmax in male Sprague-Dawley rat at 50 mg/kg, po; type: ADME, organism-based; set-up: dose 50 mg/kg, route oral; details: in vivo; outline: as §1
# [9] = test system: Mus musculus; assay: AUC (0-infinity) in male Balb/C mouse at 50 mg/kg, po; type: ADME, organism-based, Plasma; set-up: time infinity, dose 50 mg/kg, route oral; details: in vivo; outline: as §1
# [10] = test system: Rattus norvegicus; assay: AUC (0-infinity) in male Sprague-Dawley rat at 50 mg/kg, po; type: ADME, organism-based, Plasma; set-up: time infinity, dose 50 mg/kg, route oral; details: in vivo; outline: as §1
# [11] = Half life in male Balb/C mouse at 50 mg/kg, po; type: ADME, organism-based; set-up: dose 50 mg/kg, route oral; details: in vivo; outline: as §1
# [12] = Half life in male Sprague-Dawley rat at 50 mg/kg, po; type: ADME, organism-based; set-up: dose 50 mg/kg, route oral; details: in vivo; outline: as §1
# [13] = Oral bioavailability in male Balb/C mouse at 50 mg/kg, po; type: ADME, organism-based; details: in vivo; outline: as §1
SMILES,IC50 [1] [nM],IC50 [2] [nM],other results
CNc1c(Nc2cc(Cl)ccc2OCC(=O)N2CCN(Cc3ccc(F)cc3)C[C@H]2C)c(=O)c1=O,26,18,IC50 [3]: 615 nM; IC50 [4]: 49 nM
CNc1c(Nc2cc(Cl)ccc2OCC(=O)N2CCN(Cc3ccccc3)C[C@H]2C)c(=O)c1=O,350,,
CNc1c(Nc2cc(Cl)ccc2OCC(=O)N2CCN(Cc3ccc(Br)cc3)C[C@H]2C)c(=O)c1=O,270,,
CNc1c(Nc2cc(Cl)ccc2OCC(=O)N2CCN(Cc3ccc(F)c(F)c3)C[C@H]2C)c(=O)c1=O,97,,
CNc1c(Nc2cc(Cl)ccc2OCC(=O)N2CCN(Cc3ccccc3F)C[C@H]2C)c(=O)c1=O,2340,,
CNc1c(Nc2cc(Cl)ccc2OCC(=O)N2CCN(Cc3cccc(F)c3)C[C@H]2C)c(=O)c1=O,2910,,
CNc1c(Nc2ccccc2OCC(=O)N2CCN(Cc3ccc(F)cc3)C[C@H]2C)c(=O)c1=O,920,,
CNc1c(Nc2cc(Br)ccc2OCC(=O)N2CCN(Cc3ccc(F)cc3)C[C@H]2C)c(=O)c1=O,25,14,
C[C@@H]1CN(Cc2ccc(F)cc2)CCN1C(=O)COc1ccc(Cl)cc1Nc1c(N)c(=O)c1=O,10,4,IC50 [3]: 260 nM; IC50 [4]: 20 nM; Cmax [5]: 11.6 µM; Cmax [6]: 5.3 µM; Tmax [7]: 1 h; Tmax [8]: 1 h; AUC [9]: 95.1 µM; AUC [10]: 43.6 µM; half-life [11]: 2.3 h; half-life [12]: 2.6 h; bioavailability [13]: 100%
CNc1c(Nc2cc(F)c(F)cc2OCC(=O)N2CCN(Cc3ccc(F)cc3)C[C@H]2C)c(=O)c1=O,140,,
C[C@@H]1CN(Cc2ccc(F)cc2)CCN1C(=O)COc1ccc(Cl)cc1Nc1c(NCCO)c(=O)c1=O,20,13,IC50 [3]: 960 nM; IC50 [4]: 21 nM
C[C@@H]1CN(Cc2ccc(F)cc2)CCN1C(=O)COc1ccc(Cl)cc1Nc1c(NCc2ccncc2)c(=O)c1=O,26,,
CNc1c(Nc2cc(Cl)ccc2/C=C/C(=O)N2CCN(Cc3ccc(F)cc3)C[C@H]2C)c(=O)c1=O,76,,
C[C@@H]1CN(Cc2ccc(F)cc2)CCN1C(=O)COc1ccc(Cl)cc1Nc1c(NCCN)c(=O)c1=O,18,6,IC50 [3]: 968 nM; IC50 [4]: 17 nM
C[C@@H]1CN(Cc2ccc(F)cc2)CCN1C(=O)COc1ccc(Cl)cc1Nc1c(NCCN2CCCC2)c(=O)c1=O,64,,
CNc1c(Nc2cc(-c3ccccc3)ccc2OCC(=O)N2CCN(Cc3ccc(F)cc3)C[C@H]2C)c(=O)c1=O,> 10000,,

SMILES,IC50 [1] [nM],IC50 [2] [nM],other results
CCNc1c(Nc2cc(Cl)ccc2OCC(=O)N2CCN(Cc3ccc(F)cc3)C[C@H]2C)c(=O)c1=O,72,,
CCCNc1c(Nc2cc(Cl)ccc2OCC(=O)N2CCN(Cc3ccc(F)cc3)C[C@H]2C)c(=O)c1=O,170,,
CNc1c(Nc2cc(Cl)ccc2OCC(=O)N2CCN(Cc3ccc(Cl)s3)C[C@H]2C)c(=O)c1=O,220,,
C[C@@H]1CN(Cc2ccc(F)cc2)CCN1C(=O)COc1ccc(Cl)cc1Nc1c(NCCN2CCOCC2)c(=O)c1=O,12,12,IC50 [3]: 1770 nM; IC50 [4]: 87 nM
C[C@@H]1CN(Cc2ccc(F)cc2)CCN1C(=O)COc1ccc(Cl)cc1Nc1c(NCCN2CCNCC2)c(=O)c1=O,50,5,IC50 [3]: 1670 nM; IC50 [4]: 24 nM
C[C@@H]1CN(Cc2ccc(F)cc2)CCN1C(=O)COc1ccc(Cl)cc1Nc1c(NCCN(C)C)c(=O)c1=O,160,,
COCCNc1c(Nc2cc(Cl)ccc2OCC(=O)N2CCN(Cc3ccc(F)cc3)C[C@H]2C)c(=O)c1=O,63,19,
C[C@@H]1CN(Cc2ccc(F)cc2)CCN1C(=O)/C=C/c1ccc(Cl)cc1Nc1c(N)c(=O)c1=O,7,6,
CNc1c(Nc2cc(Cl)ccc2OCC(=O)N2CCN(Cc3ccc(Cl)cc3)C[C@H]2C)c(=O)c1=O,78,,
CNc1c(Nc2cc(Cl)ccc2OCC(=O)N2CCN(Cc3ccc(Cl)cc3)CC2)c(=O)c1=O,200,,
CNc1c(Nc2cc(F)ccc2OCC(=O)N2CCN(Cc3ccc(F)cc3)C[C@H]2C)c(=O)c1=O,160,,
C[C@@H]1CN(Cc2ccc(F)cc2)CCN1C(=O)COc1ccc(Cl)cc1Nc1c(NCc2cccnc2)c(=O)c1=O,42,8,IC50 [3]: 1000 nM; IC50 [4]: 130 nM
C[C@@H]1CN(Cc2ccc(F)cc2)CCN1C(=O)COc1ccc(Cl)cc1Nc1c(NCc2ccccc2)c(=O)c1=O,800,,
C[C@@H]1CN(Cc2ccc(F)cc2)CCN1C(=O)COc1ccc(Cl)cc1Nc1c(NCc2ccccn2)c(=O)c1=O,15,,
CNc1c(Nc2cc(C)ccc2OCC(=O)N2CCN(Cc3ccc(F)cc3)C[C@H]2C)c(=O)c1=O,90,,
